# Assay results reported in ChEMBL document CHEMBL1157589, “Antifungal 3,5-disubstituted furanones: From 5-acyloxymethyl to 5-alkylidene derivatives” (Bioorg Med Chem, 2010).
# Tests used:
# Candida parapsilosis [1] = assay: Antifungal activity against Candida parapsilosis ATCC 22019 after 48 hrs by microdilution method; assay type: functional; details: Lodderomyces parapsilosis, ATCC 22019, 48 h
# Outline: (§1)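 Yeasts held on Sabouraud dextrose agar. MIC by NCCLS M27-A broth microdilution in RPMI 1640 with L-glutamine, buffered with 0.165 M MOPS to pH 7.0. Compounds in DMSO (≤2% final), twofold dilutions 500–0.48. Final inoculum 5 × 10³ ± 0.2 cfu mL⁻¹. Incubated at 35 °C; absorbance at 540 nm read at 24 and 48 h. MIC is 80% growth inhibition versus control; run twice in duplicate.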
# Candida parapsilosis [2] = assay: Antifungal activity against Candida parapsilosis ATCC 22019 after 24 hrs by microdilution method; assay type: functional; details: Lodderomyces parapsilosis, ATCC 22019, 24 h; outline: as §1
# Nakaseomyces glabratus [3] = assay: Antifungal activity against Candida glabrata 20/I after 24 hrs by microdilution method; assay type: functional; outline: as §1
# Nakaseomyces glabratus [4] = assay: Antifungal activity against Candida glabrata 20/I after 48 hrs by microdilution method; assay type: functional; outline: as §1
# Candida albicans [5] = assay: Antifungal activity against Candida albicans ATCC 44859 after 24 hrs by microdilution method; assay type: functional; details: ATCC 44859, 24 h; outline: as §1
# Lichtheimia corymbifera [6] = assay: Antifungal activity against Absidia corymbifera 272 after 48 hrs by microdilution method; assay type: functional; details: Lichtheimia corymbifera, 272, 48 h
# Outline: (§2)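 Filamentous strains held on Sabouraud dextrose agar. NCCLS M27-A broth microdilution in RPMI 1640 with L-glutamine and 0.165 M MOPS, pH 7.0. DMSO diluent ≤2% final; twofold dilutions 500–0.48. Inoculum 5 × 10³ ± 0.2 cfu mL⁻¹ final.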
# [7] = system: Trichophyton mentagrophytes; assay: Antifungal activity against Trichophyton mentagrophytes 445 after 120 hrs by microdilution method; assay type: functional; details: Trichophyton mentagrophytes, 445, 120 h
# Outline: (§3)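 Dermatophyte held on Sabouraud dextrose agar. M27-A microdilution in MOPS-buffered (0.165 M, pH 7.0) RPMI 1640 with L-glutamine. DMSO ≤2% final; twofold dilutions 500–0.48. Inoculum 5 × 10³ ± 0.2 cfu mL⁻¹ final. Incubated at 35 °C; MIC read visually at 72 and 120 h as 80% inhibition of control growth; determined twice in duplicate.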
# Candida tropicalis [8] = assay: Antifungal activity against Candida tropicalis 156 after 48 hrs by microdilution method; assay type: functional; details: Candida tropicalis, 156, 48 h; outline: as §1
# HeLa S3 = assay: Cytostatic activity against human HeLaS3 cells after 48 hrs by XTT assay; details: Homo sapiens, HeLa S3, 48 h; read-out: IC50
# Candida albicans [9] = assay: Antifungal activity against Candida albicans ATCC 90028 after 24 hrs by microdilution method; assay type: functional; details: ATCC 90028, 24 h; outline: as §1
# Trichosporon beigelii [10] = assay: Antifungal activity against Trichosporon beigelii 1188 after 24 hrs by microdilution method; assay type: functional; details: Trichosporon beigelii, 1188, 24 h; outline: as §1
# Clavispora lusitaniae [11] = assay: Antifungal activity against Candida lusitaniae 2446/I after 48 hrs by microdilution method; assay type: functional; outline: as §1
# Pichia kudriavzevii [12] = assay: Antifungal activity against Candida krusei ATCC 6258 after 48 hrs by microdilution method; assay type: functional; details: ATCC 6258, 48 h; outline: as §1
# Clavispora lusitaniae [13] = assay: Antifungal activity against Candida lusitaniae 2446/I after 24 hrs by microdilution method; assay type: functional; outline: as §1
# Trichosporon beigelii [14] = assay: Antifungal activity against Trichosporon beigelii 1188 after 48 hrs by microdilution method; assay type: functional; details: Trichosporon beigelii, 1188, 48 h; outline: as §1
# Pichia kudriavzevii [15] = assay: Antifungal activity against Candida krusei E28 after 24 hrs by microdilution method; assay type: functional; details: E28, 24 h; outline: as §1
# CCRF-CEM = assay: Cytostatic activity against human CCRF-CEM cells after 72 hrs by XTT assay; assay type: functional, cell-based; details: Homo sapiens, CCRF-CEM, 72 h; read-out: IC50
# Outline: (§4)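 Leukemia cells (L1210 ATCC CCL 219, CCRF-CEM ATCC CCL 119, HL-60 ATCC CCL 240) grown in 24-well plates in RPMI 1640 with fetal calf serum. Growth assessed 72 h after drug addition. Viability measured by XTT spectrophotometric assay; potency given as IC50.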
# Candida albicans [16] = assay: Antifungal activity against Candida albicans ATCC 90028 after 48 hrs by microdilution method; assay type: functional; details: ATCC 90028, 48 h; outline: as §1
# Pichia kudriavzevii [17] = assay: Antifungal activity against Candida krusei ATCC 6258 after 24 hrs by microdilution method; assay type: functional; details: ATCC 6258, 24 h; outline: as §1
# Aspergillus fumigatus [18] = assay: Antifungal activity against Aspergillus fumigatus 231 after 48 hrs by microdilution method; assay type: functional; details: Aspergillus fumigatus, 231, 48 h; outline: as §2
# Candida tropicalis [19] = assay: Antifungal activity against Candida tropicalis 156 after 24 hrs by microdilution method; assay type: functional; details: Candida tropicalis, 156, 24 h; outline: as §1
# Lichtheimia corymbifera [20] = assay: Antifungal activity against Absidia corymbifera 272 after 24 hrs by microdilution method; assay type: functional; details: Lichtheimia corymbifera, 272, 24 h; outline: as §2
# Candida albicans [21] = assay: Antifungal activity against Candida albicans ATCC 44859 after 48 hrs by microdilution method; assay type: functional; details: ATCC 44859, 48 h; outline: as §1
# Pichia kudriavzevii [22] = assay: Antifungal activity against Candida krusei E28 after 48 hrs by microdilution method; assay type: functional; details: E28, 48 h; outline: as §1
# HL-60 = assay: Cytostatic activity against human HL60 cells after 72 hrs by XTT assay; assay type: functional, cell-based; details: Homo sapiens, HL-60, 72 h; read-out: IC50; outline: as §4
# Aspergillus fumigatus [23] = assay: Antifungal activity against Aspergillus fumigatus 231 after 24 hrs by microdilution method; assay type: functional; details: Aspergillus fumigatus, 231, 24 h; outline: as §2
# [24] = system: Trichophyton mentagrophytes; assay: Antifungal activity against Trichophyton mentagrophytes 445 after 72 hrs by microdilution method; assay type: functional; details: Trichophyton mentagrophytes, 445, 72 h; outline: as §3
Structure (SMILES),MIC80 (Candida parapsilosis [1]) [µM],MIC80 (Candida parapsilosis [2]) [µM],MIC80 (Nakaseomyces glabratus [3]) [µM],MIC80 (Nakaseomyces glabratus [4]) [µM],MIC80 (Candida albicans [5]) [µM],MIC80 (Lichtheimia corymbifera [6]) [µM],MIC80 [7] [µM],MIC80 (Candida tropicalis [8]) [µM],IC50 (HeLa S3) [µM],MIC80 (Candida albicans [9]) [µM],MIC80 (Trichosporon beigelii [10]) [µM],MIC80 (Clavispora lusitaniae [11]) [µM],MIC80 (Pichia kudriavzevii [12]) [µM],MIC80 (Clavispora lusitaniae [13]) [µM],MIC80 (Trichosporon beigelii [14]) [µM],MIC80 (Pichia kudriavzevii [15]) [µM],IC50 (CCRF-CEM) [µM],MIC80 (Candida albicans [16]) [µM],MIC80 (Pichia kudriavzevii [17]) [µM],MIC80 (Aspergillus fumigatus [18]) [µM],other results
O=C1OC(COc2ccccc2)C=C1c1ccc(Br)cc1 (stereo unspecified),31.2,7.81,1.95,1.95,0.97,500,3.9,15.6,4.67,1.95,7.81,7.81,31.2,3.9,31.2,15.6,1.09,7.81,7.81,15.6,MIC80 (Candida tropicalis [19]): 7.81 µM; MIC80 (Lichtheimia corymbifera [20]): 125 µM; MIC80 (Candida albicans [21]): 1.95 µM; MIC80 (Pichia kudriavzevii [22]): 31.2 µM; IC50 (HL-60): 4.37 µM; MIC80 (Aspergillus fumigatus [23]): 1.95 µM; MIC80 [24]: 1.95 µM
O=C1OC(COc2ccc(I)cc2)C=C1c1ccc(Br)cc1 (stereo unspecified),> 500,31.2,1.95,3.9,0.48,> 500,3.9,31.2,4,3.9,7.81,31.2,> 500,7.81,500,31.2,1.19,7.81,31.2,7.81,MIC80 (Candida tropicalis [19]): 15.6 µM; MIC80 (Lichtheimia corymbifera [20]): > 500 µM; MIC80 (Candida albicans [21]): 1.95 µM; MIC80 (Pichia kudriavzevii [22]): > 500 µM; IC50 (HL-60): 7.22 µM; MIC80 (Aspergillus fumigatus [23]): 3.9 µM; MIC80 [24]: 1.95 µM
COC(=O)c1ccc(OCC2C=C(c3ccc(Br)cc3)C(=O)O2)cc1 (stereo unspecified),15.6,15.6,3.9,3.9,0.48,125,3.9,15.6,4.5,3.9,7.81,15.6,15.6,7.81,15.6,15.6,1.25,7.81,15.6,7.81,MIC80 (Candida tropicalis [19]): 15.6 µM; MIC80 (Lichtheimia corymbifera [20]): 62.5 µM; MIC80 (Candida albicans [21]): 1.95 µM; MIC80 (Pichia kudriavzevii [22]): 15.6 µM; IC50 (HL-60): 4.05 µM; MIC80 (Aspergillus fumigatus [23]): 3.9 µM; MIC80 [24]: 3.9 µM
